Experimental data taken from ChEMBL document CHEMBL5724801, “EUbOPEN Chemogenomics Library - Multiplex” (2024).
“And” between values parts separate entries of the source, which are not always exact repeats. Equal values may be shown once.

Experiments:
Fibroblast = assay: Multiplex assay against human fibroblast; type: toxicity, cell-based
Procedure, shortened: (§1)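 Live cells were stained at seeding with Hoechst33342, BioTracker Green Microtubule Cytoskeleton Dye, MitoTracker Red and Annexin V Alexa Fluor 680. Following compound addition, they were imaged on a CQ1 microscope at 37°C and 5% CO2 and gated by CellPathfinder machine learning into Hoechst high-intensity objects or normal cells, with normal cells split into healthy, pyknosed or fragmented nuclei and pyknosed cells into mitotic or apoptotic. Tubulin, mitochondrial-mass and membrane-permeability phenotypes are per cents of healthy-nucleus cells.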

HEK-293T = assay: Multiplex assay against HEK293T; type: toxicity, cell-based; conditions: human; procedure, shortened: as §1
[1] = 12 h, 1 µM, compound concentration 1 uM
[2] = 12 h, 10 µM, compound concentration 10 uM
[3] = 24 h, 1 µM, compound concentration 1 uM
[4] = 24 h, 10 µM, compound concentration 10 uM
[5] = 48 h, 1 µM, compound concentration 1 uM
[6] = 48 h, 10 µM, compound concentration 10 uM

SMILES: CC[C@H](Nc1ncnc2[nH]cnc12)c1nc2cccc(F)c2c(=O)n1-c1ccccc1 [IDELALISIB]
- Population Apoptotic (%) (Fibroblast; [1]): 12.5% and 30.56%
- Population Fragmented Nuclei (%) (Fibroblast; [1]): 8.54% and 3.76%
- Population Healthy Nuclei (%) (Fibroblast; [1]): 58.94% and 76.88%
- Population Hoechst High Intensity Objects (%) (Fibroblast; [1]): 7.17% and 0%
- Population Membrane Permeable-Phenotype (%) (Fibroblast; [1]): 3.45% and 2.8%
- Population Mitochondria Different-Phenotype (%) (Fibroblast; [1]): 10.34% and 11.89%
- Population Mitotic Cells (%) (Fibroblast; [1]): 87.5% and 69.44%
- Population Normal (%) (Fibroblast; [1]): 92.83% and 100%
- Population Pyknosed Nuclei (%) (Fibroblast; [1]): 32.52% and 19.35%
- Population Tubulin-Different-Phenotype (%) (Fibroblast; [1]): 22.76% and 24.48%
- Total Cell Count (Fibroblast; [1]): 265 and 186
- Population Apoptotic (%) (Fibroblast; [2]): 7.84% and 18.6%
- Population Fragmented Nuclei (%) (Fibroblast; [2]): 13.24% and 8.44%
- Population Healthy Nuclei (%) (Fibroblast; [2]): 63.47% and 72.44%
- Population Hoechst High Intensity Objects (%) (Fibroblast; [2]): 0%
- Population Membrane Permeable-Phenotype (%) (Fibroblast; [2]): 11.51% and 11.04%
- Population Mitochondria Different-Phenotype (%) (Fibroblast; [2]): 16.55% and 16.56%
- Population Mitotic Cells (%) (Fibroblast; [2]): 92.16% and 81.4%
- Population Normal (%) (Fibroblast; [2]): 100%
- Population Pyknosed Nuclei (%) (Fibroblast; [2]): 23.29% and 19.11%
- Population Tubulin-Different-Phenotype (%) (Fibroblast; [2]): 53.24% and 61.96%
- Total Cell Count (Fibroblast; [2]): 219 and 225
- Population Apoptotic (%) (Fibroblast; [3]): 12.5% and 29.41%
- Population Fragmented Nuclei (%) (Fibroblast; [3]): 8.53% and 9.31%
- Population Healthy Nuclei (%) (Fibroblast; [3]): 69.77% and 82.35%
- Population Hoechst High Intensity Objects (%) (Fibroblast; [3]): 5.84% and 0%
- Population Membrane Permeable-Phenotype (%) (Fibroblast; [3]): 6.11% and 1.79%
- Population Mitochondria Different-Phenotype (%) (Fibroblast; [3]): 3.89% and 7.14%
- Population Mitotic Cells (%) (Fibroblast; [3]): 87.5% and 70.59%
- Population Normal (%) (Fibroblast; [3]): 94.16% and 100%
- Population Pyknosed Nuclei (%) (Fibroblast; [3]): 21.71% and 8.33%
- Population Tubulin-Different-Phenotype (%) (Fibroblast; [3]): 16.67% and 20.24%
- Total Cell Count (Fibroblast; [3]): 274 and 204
- Population Apoptotic (%) (Fibroblast; [4]): 8.33% and 21.88%
- Population Fragmented Nuclei (%) (Fibroblast; [4]): 9.91% and 5.37%
- Population Healthy Nuclei (%) (Fibroblast; [4]): 73.87% and 79.02%
- Population Hoechst High Intensity Objects (%) (Fibroblast; [4]): 0%
- Population Membrane Permeable-Phenotype (%) (Fibroblast; [4]): 9.15% and 6.79%
- Population Mitochondria Different-Phenotype (%) (Fibroblast; [4]): 15.24% and 12.35%
- Population Mitotic Cells (%) (Fibroblast; [4]): 91.67% and 78.12%
- Population Normal (%) (Fibroblast; [4]): 100%
- Population Pyknosed Nuclei (%) (Fibroblast; [4]): 16.22% and 15.61%
- Population Tubulin-Different-Phenotype (%) (Fibroblast; [4]): 46.95% and 64.2%
- Total Cell Count (Fibroblast; [4]): 222 and 205
- Population Apoptotic (%) (Fibroblast; [5]): 40.74% and 37.5%
- Population Fragmented Nuclei (%) (Fibroblast; [5]): 8.52% and 5.13%
- Population Healthy Nuclei (%) (Fibroblast; [5]): 81.48% and 90.77%
- Population Hoechst High Intensity Objects (%) (Fibroblast; [5]): 7.22% and 0%
- Population Membrane Permeable-Phenotype (%) (Fibroblast; [5]): 1.36% and 3.39%
- Population Mitochondria Different-Phenotype (%) (Fibroblast; [5]): 11.36% and 3.39%
- Population Mitotic Cells (%) (Fibroblast; [5]): 59.26% and 62.5%
- Population Normal (%) (Fibroblast; [5]): 92.78% and 100%
- Population Pyknosed Nuclei (%) (Fibroblast; [5]): 10% and 4.1%
- Population Tubulin-Different-Phenotype (%) (Fibroblast; [5]): 9.09% and 16.95%
- Total Cell Count (Fibroblast; [5]): 291 and 195
- Population Apoptotic (%) (Fibroblast; [6]): 25% and 23.81%
- Population Fragmented Nuclei (%) (Fibroblast; [6]): 12.65% and 4.81%
- Population Healthy Nuclei (%) (Fibroblast; [6]): 82.45% and 85.1%
- Population Hoechst High Intensity Objects (%) (Fibroblast; [6]): 0%
- Population Membrane Permeable-Phenotype (%) (Fibroblast; [6]): 3.96% and 10.73%
- Population Mitochondria Different-Phenotype (%) (Fibroblast; [6]): 11.39% and 11.3%
- Population Mitotic Cells (%) (Fibroblast; [6]): 75% and 76.19%
- Population Normal (%) (Fibroblast; [6]): 100%
- Population Pyknosed Nuclei (%) (Fibroblast; [6]): 4.9% and 10.1%
- Population Tubulin-Different-Phenotype (%) (Fibroblast; [6]): 30.2% and 57.06%
- Total Cell Count (Fibroblast; [6]): 245 and 208
- Population Apoptotic (%) (HEK-293T; [1]): 9.6% and 7.3%
- Population Fragmented Nuclei (%) (HEK-293T; [1]): 0.69% and 2.22%
- Population Healthy Nuclei (%) (HEK-293T; [1]): 58.33% and 21.67%
- Population Hoechst High Intensity Objects (%) (HEK-293T; [1]): 0%
- Population Membrane Permeable-Phenotype (%) (HEK-293T; [1]): 1.19% and 0%
- Population Mitochondria Different-Phenotype (%) (HEK-293T; [1]): 34.13% and 17.95%
- Population Mitotic Cells (%) (HEK-293T; [1]): 90.4% and 92.7%
- Population Normal (%) (HEK-293T; [1]): 100%
- Population Pyknosed Nuclei (%) (HEK-293T; [1]): 40.97% and 76.11%
- Total Cell Count (HEK-293T; [1]): 432 and 180
- Population Apoptotic (%) (HEK-293T; [2]): 16.78% and 14.29%
- Population Fragmented Nuclei (%) (HEK-293T; [2]): 0.89% and 4.58%
- Population Hoechst High Intensity Objects (%) (HEK-293T; [2]): 0%
- Population Membrane Permeable-Phenotype (%) (HEK-293T; [2]): 0% and 7.69%
- Population Mitochondria Different-Phenotype (%) (HEK-293T; [2]): 29.11% and 15.38%
- Population Mitotic Cells (%) (HEK-293T; [2]): 83.22% and 85.71%
- Population Normal (%) (HEK-293T; [2]): 100%
- Population Pyknosed Nuclei (%) (HEK-293T; [2]): 63.84% and 86.93%
- Population Tubulin-Different-Phenotype (%) (HEK-293T; [2]): 34.18% and 38.46%
- Total Cell Count (HEK-293T; [2]): 224 and 153
- Population Apoptotic (%) (HEK-293T; [3]): 20.57% and 16.42%
- Population Fragmented Nuclei (%) (HEK-293T; [3]): 1.62% and 1.42%
- Population Healthy Nuclei (%) (HEK-293T; [3]): 75.57% and 35.07%
- Population Hoechst High Intensity Objects (%) (HEK-293T; [3]): 0%
- Population Membrane Permeable-Phenotype (%) (HEK-293T; [3]): 1.07% and 0%
- Population Mitochondria Different-Phenotype (%) (HEK-293T; [3]): 15.42% and 12.16%
- Population Mitotic Cells (%) (HEK-293T; [3]): 79.43% and 83.58%
